Bioassay records: PubChem, several laboratories
Shown are actives, neighbours in structure and some others; about 9.2% of the full set was active somewhere.
Dynein transport: inhibitors of GR-EGFP nuclear translocation, primary screen, dynein cargo transport inhibitor project, imaging, high-content, 3617.4 mouse cells | test concentration mostly 20 µM; stimulated with dexamethasone, 1 µM; hits give low values | z-score, hits read low | actives 0.47% (n = 220,000) | AID 1381, 2008;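 active = plate z-score of nuclear minus cytoplasmic receptor signal below a set negative limit, without overly bright fluorescence or cell loss, cut at about -3.5 in these data, passing the limit was not always enough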;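 note: z-score of nuclear minus cytoplasmic ring GR-EGFP intensity difference per well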
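Also added – dexamethasone, 1.0 µM final · Buffer or medium – tet-free, stripped-serum medium · Schedule – induction 48 h, compound 1 h, agonist 30 min · Detection – formaldehyde fixation, Hoechst nuclear stain, 10x automated fluorescence imaging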
PTEN del growth: growth suppression of PTEN-null HCT116, primary screen, cell-based, CellTiter-Glo; HCT116 PTEN-null viability, 60 h; hits give low values; viability, % at 10 µM; actives 1.2% (n = 140,000);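 active = viability at or below a set limit, 4 SD under the median of all tested compounds, cut at about 3.7% in these data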;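 note: PTEN knockout HCT116 line with beta catenin targeted HCT116 as companion control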
L major viab: Leishmania major promastigote growth inhibition, primary screen; Leishmania major promastigotes, resazurin fluorescence viability; inhibition, % at 10 µM; actives 9% (n = 200,000); AID 1063, 2008; in the data active = inhibition above about 50%;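 note: promastigotes grown with compound for 44 hours at 28 °C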
bCat KO growth: primary screen for growth suppressors in beta-catenin knockout HCT116 cells (colon tumor, human). HCT116 beta-catenin knockout viability, CellTiter-Glo, 60 h; hits give low values. viability, % at 10 µM. actives 1.5% (n = 140,000);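 active = viability at or under a set limit, the compound median less 4 SD, cut at about 6% in these data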;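 note: 0% = Hyamine 1622 control at 20 µM and 100% = untreated cell control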
Autophagy HCS: autophagy modulators in MEF cells, primary screen, imaging, high-content, MEF GFP-LC3; MEF GFP-LC3 puncta imaging; test concentration mostly 10 µM; calls only at 10 µM (by protocol); AID 463193, 2010; actives 0.98% (n = 190,000);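 active = percentage of spot-positive cells more than 3 SD above its plate mean, without a fluorescence outlier flag or 80% toxicity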;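 note: spot-positive cell cutoff set from DMSO-treated cells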
Numbers without * were called inactive; i = inactive; . = not tested or not shown; + = active, no number.

SMILES	Dynein transport	PTEN del growth	L major viab	bCat KO growth	Autophagy HCS
COc1cccc(/C=N/NC(=O)Cn2nc(C)c([N+](=O)[O-])c2C)c1O	0.28	39	82*	35	i
COc1ccc(S(=O)(=O)Cc2ccc(C(=O)N3CCN(C4CCCCC4)CC3)o2)cc1	0.7	93	99*	93	i
COc1cc([N+](=O)[O-])cc(/C=N/NC(=O)c2cccnc2)c1O	-0.055	.	.	.	.
Cc1ccc(S(=O)(=O)N2C(=O)/C(=C3\SC(=S)NC3=O)c3ccccc32)cc1	-0.74	.	.	.	.
N#CCCN(Cc1cccnc1)C(=S)Nc1ccccc1Cl	1.6	.	23	.	i
O=C(Nc1cc(S(=O)(=O)N2CCCCC2)ccc1Cl)c1ccccc1NS(=O)(=O)c1ccc(F)cc1	0.55	22	6	28	+
O=C(COC(=O)CNC(=O)c1ccc(Cl)cc1)Nc1ccc2c(c1)OCCO2	0.51	93	57*	84	i
c1ccc(-c2csc(Nc3cccnc3)n2)nc1	-0.17	100	58*	105	i
O=C(CSc1ncnc2scc(-c3ccccc3)c12)N1CCN(c2ccccc2F)CC1	-0.94	66	55*	65	i
CCN(CC)c1ccc(CNc2nc3ccccc3n2CCN2CCCCC2)cc1	2.1	.	100*	.	i
OC(COc1ccc(Cl)cc1)CN1C2=NCCCN2c2ccccc21 (stereo not drawn)	-0.032	48	63*	50	i
COc1cc2cc(CN(CCCN3CCOCC3)Cc3nnnn3Cc3ccccc3)c(=O)[nH]c2cc1OC	-0.56	.	-2	.	i
CCc1ccccc1OCC(=O)Nc1nc(-c2cccnc2)cs1	0.58	.	81*	.	i
CCOC(=O)Cn1c(S(=O)(=O)Cc2ccc(F)cc2)nc(-c2ccccc2)c1-c1ccccc1	0.79	66	10	57	i
CN(C)/C=C(/C(=O)c1ccccc1)n1cncn1	-0.81	.	-3	.	i
Cc1cc2c(cc1C)CSC(c1c(O)ccc3ccccc13)SC2	1	6	36	4.6*	i
CC(C)c1cc(C(=O)N/N=C/c2cccnc2)n[nH]1	-0.52	98	-4	90	i
S=C(NCc1ccco1)Nc1cc(-c2ccccc2)[nH]n1	0.031	.	9	.	i
O=C(CCSCCc1ccccn1)Nc1ccc(Br)cn1	-0.61	92	-7	89	i
Cc1ccc2c(Cl)cc(Cl)c(OCC(=O)Nc3cccc(S(=O)(=O)N(C)C)c3)c2n1	-0.23	85	-5	82	i
OCCCN1CCN(CCOc2ccccc2-c2ccccc2)CC1	0.059	79	1	80	i
COc1cc(CC(=O)Nc2ccccc2N2CCOCC2)cc(OC)c1OC	-0.37	.	-5	.	i
CC(=O)OCC(=O)Nc1ccccc1OC(F)F	-1	.	-4	.	i
O=c1[nH]c(NC2CCCCC2)c([N+](=O)[O-])c(=O)[nH]1	0.35	104	-8	94	i
COc1ccc(OCC(O)CNC(=O)Nc2ccc(F)cc2)cc1 (stereo not drawn)	0.35	.	.	.	.
SMILES	Dynein transport	PTEN del growth	L major viab	bCat KO growth	Autophagy HCS
CCOc1ccc(NC(=O)c2cc3c(=O)n(C)c4ccccc4c3n2C)cc1	0.74	97	20	95	i
Cc1ccc(S(=O)(=O)N(C)c2cc(S(=O)(=O)N3CCC(C)CC3)c(C)cc2C)cc1	-0.096	56	77*	55	i
CCOC(=O)N1CCC(N2C(=O)c3ccccc3C2Nc2cc(Cl)c(OC)cc2OC)CC1 (stereo not drawn)	-0.16	54	97*	55	.
COc1ccc(C(CCN)Cc2ccccc2)cc1 (stereo not drawn)	2.3	.	51*	.	i
CCN(CC(=O)NC1CCS(=O)(=O)C1)S(=O)(=O)c1ccc(C)c(C)c1 (stereo not drawn)	0.095	98	55*	95	i
Cc1cc(Nc2ccc3c(c2)OCCO3)c2cc(Cl)ccc2n1	1.5	33	100*	25	i
CN(Cc1ccccc1)c1nc2c(c(=O)[nH]c(=O)n2C)n1Cc1ccccc1Cl	0.91	94	70*	82	i
